Experimental data as given in ChEMBL document CHEMBL3785077 (J Med Chem, 2016).
Active and inactive are the calls of the source. The rule behind the calls is not given here.

Experiments:
HT-22 [1] = assay: Neuroprotective activity against glutamate-induced oxycytotic cell death in mouse HT22 cells assessed as cell viability at 5 uM after 24 hrs by MTT assay; format: functional, cell-based
Procedure, shortened: (§1)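 Murine hippocampal HT-22 cells in high-glucose DMEM with 10% heat-inactivated FCS, 37 °C, 5% CO2. […] MTT (4 mg/mL in PBS, diluted 1:10 in medium) for 3 h, lysis in 10% SDS pH 4.1, absorbance 560 nm; viability as % of untreated cells.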

[2] = Antioxidant activity assessed as trolox equivalents of AAPH radical scavenging activity preincubated for 15 mins followed by AAPH addition measured every 60 secs for 90 mins by ORAC assay; format: physicochemical; settings: 1.5 h
Procedure, shortened: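 ORAC-FL: compound (1−5 μM) with fluorescein (300 nM final) in 75 mM phosphate buffer pH 7.4, 15 min at 37 °C, then AAPH (12 mM final). Fluorescence read every 60 s for 90 min (ex 485/em 535 nm). […] Samples in quadruplicate, ≥4 independent runs.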

HT-22 [3] = assay: Neuroprotective activity against glutamate-induced oxycytotic cell death in mouse HT22 cells assessed as cell viability at 25 uM after 24 hrs by MTT assay; format: functional, cell-based
Procedure, shortened: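 Murine hippocampal HT-22 cells in high-glucose DMEM with 10% heat-inactivated FCS, 37 °C, 5% CO2. MTT (4 mg/mL in PBS, diluted 1:10 in medium) for 3 h, lysis in 10% SDS pH 4.1, absorbance 560 nm; viability as % of untreated cells.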

Acetylcholinesterase [4] = molecular target: T1, Acetylcholinesterase (Homo sapiens, UniProt P22303); assay: Inhibition of human acetylcholinesterase using […] as substrate at 50 uM preincubated for 4.5 mins followed by substrate addition measured after 2.5 mins by Ellman's spectrophotometric method
[5] = Neurotoxicity against mouse HT22 cells assessed as cell viability at 1 and 5 uM after 24 hrs by MTT assay; format: toxicity, cell-based; settings: ht-22, 24 h
Procedure, shortened: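 HT-22 murine hippocampal cells grown in high-glucose DMEM plus 10% heat-inactivated FCS at 37 °C, 5% CO2. After 24 h culture in plates, treated 24 h with compound (DMSO ≤0.1% final) without glutamate. Viability read by MTT (3 h), SDS lysis buffer pH 4.1, absorbance at 560 nm, given as percent of untreated control.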

Cholinesterase [6] = molecular target: T2, Cholinesterase (Equus caballus, UniProt P81908); assay: Inhibition of equine serum butyrylcholinesterase using […] as substrate preincubated for 4.5 mins followed by substrate addition measured after 2.5 mins by Ellman's spectrophotometric method
Procedure, shortened: (§2)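 Ellman assay at 25 °C in phosphate buffer pH 8.0. Enzyme (AChE from human erythrocytes, BChE from equine or human serum; 2.5 units/mL stock with 2 mg/mL BSA) and DTNB (0.3 mM in assay) preincubated with compound from ethanol stocks (1 nM−1 mM in assay). Acetyl- or butyrylthiocholine added (452 μM in assay), absorbance at 412 nm after 2.5 min. Ethanol control, triplicates, IC50 from activity vs log concentration.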

HT-22 [7] = assay: Neuroprotective activity against glutamate-induced oxycytotic cell death in mouse HT22 cells assessed as cell viability at 1 uM after 24 hrs by MTT assay; format: functional, cell-based; procedure, shortened: as §1
Cholinesterase [8] = molecular target: T2, Cholinesterase; assay: Inhibition of equine serum butyrylcholinesterase using […] as substrate preincubated for 30 mins followed by substrate addition measured after 2.5 mins by Ellman's spectrophotometric method
Procedure, shortened: as §2, with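 “assay).” for “assay). Acetyl- or butyrylthiocholine added (452 μM in assay), absorbance at 412 nm after 2.5 min.”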

[9] = molecular target: Cholinesterase (Equus caballus) (UniProt P81908); assay: Pseudo-irreversible inhibition of equine serum butyrylcholinesterase assessed as carbamoylation rate of inhibitor from reversible enzyme inhibitor complex to carbamoylated enzyme using p-nitrophenyl butyrate as substrate preincubated for 5 to 40 mins followed by substrate addition by double reciprocal plot analysis
Cholinesterase [10] = molecular target: Cholinesterase (Homo sapiens, UniProt P06276); assay: Inhibition of human butyrylcholinesterase using […] as substrate preincubated for 30 mins followed by substrate addition measured after 2.5 mins by Ellman's spectrophotometric method; procedure, shortened: as §2
[11] = molecular target: Cholinesterase (Equus caballus) (UniProt P81908); assay: Pseudo-irreversible inhibition of equine serum butyrylcholinesterase assessed as half life for carbamoylated enzyme using […] as substrate preincubated for 1 hr followed by 1000 fold dilution
Procedure, shortened: (§3)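 Enzyme incubated 1 h with inhibitor at a fully inhibiting concentration, then diluted 1:1000 in assay buffer. Activity measured by Ellman assay at various times after dilution, with uninhibited enzyme treated the same way as control. First-order fit of activity recovery gives k4.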

[12] = Neurotoxicity against mouse HT22 cells assessed as cell viability up to 10 uM after 24 hrs by MTT assay; format: toxicity, cell-based, HT-22; settings: read-out: Activity
Procedure, shortened: (§4)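 Murine hippocampal HT-22 cells in high-glucose DMEM with 10% heat-inactivated FCS, 37 °C, 5% CO2. […] MTT 3 h, SDS lysis, absorbance at 560 nm, viability as % of untreated cells.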

[13] = molecular target: Cholinesterase (Equus caballus) (UniProt P81908); assay: (§5) Pseudo-irreversible inhibition of equine serum butyrylcholinesterase assessed as apparent affinity between enzyme and inhibitor at equilibrium state using p-nitrophenyl butyrate as substrate preincubated for 5 to 40 mins followed by substrate addition by double reciprocal plot analysis
Acetylcholinesterase [14] = molecular target: T1, Acetylcholinesterase; assay: Inhibition of human acetylcholinesterase using […] as substrate at 100 uM preincubated for 4.5 mins followed by substrate addition measured after 2.5 mins by Ellman's spectrophotometric method
HT-22 [15] = assay: Neuroprotective activity against glutamate-induced oxycytotic cell death in mouse HT22 cells assessed as cell viability at 5 to 25 uM after 24 hrs by MTT assay; format: functional, cell-based; procedure, shortened: as §4
[16] = molecular target: Cholinesterase (Equus caballus) (UniProt P81908); assay: Pseudo-irreversible inhibition of equine serum butyrylcholinesterase assessed as decarbamoylation rate using […] as substrate preincubated for 1 hr followed by 1000 fold dilution; procedure, shortened: as §3
[17] = molecular target: Cholinesterase (Equus caballus) (UniProt P81908); assay: as §5, with “assessed as ratio of carbamoylation rate of inhibitor to apparent affinity” for “assessed as apparent affinity”
Acetylcholinesterase [18] = molecular target: T1, Acetylcholinesterase; assay: Inhibition of human acetylcholinesterase using […] as substrate at 10 uM preincubated for 4.5 mins followed by substrate addition measured after 2.5 mins by Ellman's spectrophotometric method
[19] = Neurotoxicity against mouse HT22 cells assessed as decrease in cell viability at 25 uM after 24 hrs by MTT assay; format: toxicity, cell-based; settings: ht-22, 24 h; procedure, shortened: as §4

Sequence of Cholinesterase (Equus caballus) (P81908 whole entry): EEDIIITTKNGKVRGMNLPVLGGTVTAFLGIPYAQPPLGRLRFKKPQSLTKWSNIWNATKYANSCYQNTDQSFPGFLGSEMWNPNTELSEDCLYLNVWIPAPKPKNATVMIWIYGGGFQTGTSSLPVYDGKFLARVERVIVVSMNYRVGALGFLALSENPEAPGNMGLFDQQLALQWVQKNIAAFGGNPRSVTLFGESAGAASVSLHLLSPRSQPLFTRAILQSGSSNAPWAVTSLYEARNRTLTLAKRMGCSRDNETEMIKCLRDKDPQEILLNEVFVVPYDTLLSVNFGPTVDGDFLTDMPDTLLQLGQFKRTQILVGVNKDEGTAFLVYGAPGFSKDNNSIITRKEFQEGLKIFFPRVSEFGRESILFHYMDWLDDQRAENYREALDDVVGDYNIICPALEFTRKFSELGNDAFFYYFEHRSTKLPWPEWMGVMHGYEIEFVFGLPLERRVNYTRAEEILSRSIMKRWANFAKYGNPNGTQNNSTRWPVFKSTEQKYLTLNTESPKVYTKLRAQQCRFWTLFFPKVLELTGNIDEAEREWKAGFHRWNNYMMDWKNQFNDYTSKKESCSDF
T2 sequence (P81908 whole entry): as above
T1 sequence (P22303 whole entry): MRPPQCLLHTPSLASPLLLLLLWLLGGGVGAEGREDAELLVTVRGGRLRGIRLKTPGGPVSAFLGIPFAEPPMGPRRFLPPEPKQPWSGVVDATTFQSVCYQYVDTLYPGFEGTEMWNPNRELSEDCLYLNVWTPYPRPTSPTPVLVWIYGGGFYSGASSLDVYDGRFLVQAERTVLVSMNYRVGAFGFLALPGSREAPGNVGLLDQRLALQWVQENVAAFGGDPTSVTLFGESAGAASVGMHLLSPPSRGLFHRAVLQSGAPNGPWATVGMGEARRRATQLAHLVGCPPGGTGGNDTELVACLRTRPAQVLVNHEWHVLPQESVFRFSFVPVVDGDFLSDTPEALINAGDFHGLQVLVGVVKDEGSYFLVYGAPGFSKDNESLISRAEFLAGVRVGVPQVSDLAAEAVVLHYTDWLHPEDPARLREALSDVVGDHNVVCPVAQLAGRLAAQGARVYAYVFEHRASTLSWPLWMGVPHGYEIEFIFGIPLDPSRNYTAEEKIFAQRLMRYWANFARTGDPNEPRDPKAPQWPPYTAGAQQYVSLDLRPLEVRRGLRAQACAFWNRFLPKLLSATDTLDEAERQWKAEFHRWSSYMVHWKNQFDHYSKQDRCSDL
Sequence of Cholinesterase (Homo sapiens, UniProt P06276) (P06276 whole entry): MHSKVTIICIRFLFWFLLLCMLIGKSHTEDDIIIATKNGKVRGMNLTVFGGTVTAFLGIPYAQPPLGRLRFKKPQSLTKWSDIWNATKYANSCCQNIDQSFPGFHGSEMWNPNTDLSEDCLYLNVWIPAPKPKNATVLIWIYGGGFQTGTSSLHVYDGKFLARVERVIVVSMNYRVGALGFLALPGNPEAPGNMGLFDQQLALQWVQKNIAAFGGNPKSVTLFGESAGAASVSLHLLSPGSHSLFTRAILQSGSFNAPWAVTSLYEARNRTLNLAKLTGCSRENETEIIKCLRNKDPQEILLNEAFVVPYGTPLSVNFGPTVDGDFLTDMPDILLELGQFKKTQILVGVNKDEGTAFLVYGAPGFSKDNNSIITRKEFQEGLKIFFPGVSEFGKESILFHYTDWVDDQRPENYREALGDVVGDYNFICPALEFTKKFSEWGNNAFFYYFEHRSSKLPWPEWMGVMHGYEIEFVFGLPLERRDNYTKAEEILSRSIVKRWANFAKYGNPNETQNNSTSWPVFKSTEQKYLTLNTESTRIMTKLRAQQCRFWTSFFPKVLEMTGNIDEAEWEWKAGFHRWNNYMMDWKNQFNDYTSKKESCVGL

CN1c2ccc(O)cc2CN(Cc2ccccc2)C1c1ccccc1 (centres undefined)
Activity (HT-22 [1]): Active
Activity [2]: 3.9 equiv
Activity (HT-22 [3]): inactive
inhibition (Acetylcholinesterase [4]): 16%
Activity [5]: Non-toxic
IC50 (Cholinesterase [6]): 14.8 µM
Activity (HT-22 [7]): Active

CCCCCCCNC(=O)Oc1ccc2c(c1)CN(C)C(c1cccs1)N2C (centres undefined)
IC50 (Cholinesterase [8]): 0.014 µM
K [9]: 0.14 min⁻¹
Activity [2]: 0.2 equiv
IC50 (Cholinesterase [10]): 0.013 µM
T1/2 [11]: 5 h
viability at 24 h [12]: > 80%
K [13]: 14.3 nM
inhibition (Acetylcholinesterase [14]): 0%
Activity (HT-22 [15]): Active
K [16]: 0.14 h⁻¹
Ratio [17]: 9.79 µM⁻¹ min⁻¹

CCCCCCCNC(=O)Oc1ccc2c(c1)CN(Cc1ccccc1)C(c1ccccc1)N2C (centres undefined)
IC50 (Cholinesterase [8]): 0.034 µM
inhibition (Acetylcholinesterase [18]): 17%
Activity [2]: 1.7 equiv
Activity [19]: Non-toxic
viability at 24 h [12]: > 80%
Activity (HT-22 [15]): Active
